Data published in ChEMBL document CHEMBL1649157, “Intracellular activity of antibiotics against Staphylococcus aureus in a mouse peritonitis model” (Antimicrob Agents Chemother, 2009).
Values after ≈ are worked out from the molar mass of the structure shown. Active and inactive are the calls of the source. The rule behind the calls is not given here.

Columns and labels:
Staphylococcus aureus [1] = assay: Antibacterial activity against Staphylococcus aureus E19977 infected in NMRI mouse assessed as log reduction in extracellular bacterial cfu in peritoneum at 200 mg/kg, sc administered 2 hrs after infection measured after 4 hrs; format: functional, organism-based; parameters: dose 200 mg/kg
Outline: (§1)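 Dose–response in i.p.-infected NMRI mice (mucin adjuvant). Single doses of 200, 60, 30, 20 or 10 mg/kg were given 2 h after inoculation, with 4–16 mice per group. Peritoneal wash was sampled 4 h later and split by lysostaphin/centrifugation into total, extra- and intracellular counts, then expressed as Δlog10 CFU/ml against log dose. Vehicle controls were plotted as 0.3 mg/kg. Hill fit (variable slope); static dose interpolated.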

Staphylococcus aureus [2] = assay: Bactericidal activity against Staphylococcus aureus E19977 assessed as log reduction in cfu at 1.5 mg/liter after 24 hrs by time-kill study; format: functional, organism-based
Outline: (§2)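 In vitro kinetic model simulating antibiotic elimination without inoculum change. Exponential-phase E19977 was added at a final 10^6.3 CFU/ml. Starting drug concentration matched the human free peak, with the human half-life simulated. Samples were plated on 5% blood agar at 0, 2, 4, 6, 8, 12 and 24 h, with growth controls in each run. Results are shown as mean and range, n = 2.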

Staphylococcus aureus [3] = assay: Antibacterial activity against Staphylococcus aureus E19977 infected in NMRI mouse assessed as log reduction in intracellular bacterial cfu in peritoneum at 200 mg/kg, sc administered 2 hrs after infection measured after 4 hrs; format: functional, organism-based; parameters: dose 200 mg/kg; outline: as §1
Staphylococcus aureus [4] = assay: Antibacterial activity against Staphylococcus aureus E19977 infected in NMRI mouse assessed as log reduction in intracellular bacterial cfu in peritoneum at 200 mg/kg, sc administered as single dose 2 hrs after infection measured between 4 to 19 hrs; format: functional, organism-based; parameters: dose 200 mg/kg
Outline: (§3)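 NMRI mice were infected i.p. and given one or three doses (every 8 h), starting 2 h post-inoculation, at 200 mg/kg or 60 mg/kg, four mice per group. Peritoneal washes were sampled over 19 h of treatment. Total, extracellular and intracellular CFU/ml (lysostaphin separation) were compared with the pretreatment level; mean ± range, n = 2. Untreated controls were sampled only at 6 h of infection.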

[5] = Cmax in human at 1000 mg, po; format: ADME, organism-based; parameters: dose 1000 mg, route oral; conditions: in vivo
Staphylococcus aureus [6] = assay: Antibacterial activity against Staphylococcus aureus E19977 infected in NMRI mouse assessed as log reduction in bacterial cfu in peritoneum at 200 mg/kg, sc administered 2 hrs after infection measured after 4 hrs; format: functional, organism-based; parameters: dose 200 mg/kg; outline: as §1
Staphylococcus aureus [7] = assay: Antibacterial activity against Staphylococcus aureus E19977 infected in NMRI mouse assessed as log reduction in extracellular bacterial cfu in peritoneum at 60 mg/kg, sc administered as single dose 2 hrs after infection measured after 4 hrs; format: functional, organism-based; parameters: dose 60 mg/kg
Outline: (§4)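 NMRI mice were infected i.p. with S. aureus E19977 in 5% mucin. A single dose (60 mg/kg or 10 mg/kg) was given 1, 2 or 3 h after inoculation, four mice per group. Peritoneal wash was sampled after 4 h of treatment and separated into total, extracellular and intracellular counts by lysostaphin/centrifugation. Δlog10 CFU/ml was calculated against vehicle-treated mice infected for the same time (5, 6 or 7 h).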

Staphylococcus aureus [8] = assay: Antibacterial activity against Staphylococcus aureus E19977 infected in NMRI mouse assessed as log reduction in bacterial cfu in peritoneum at 10 to 200 mg/kg, sc administered 2 hrs after infection measured after 4 hrs; format: functional, organism-based; outline: as §1
Staphylococcus aureus [9] = assay: Antibacterial activity against Staphylococcus aureus E19977 infected in NMRI mouse assessed as log reduction in bacterial cfu in peritoneum at 200 mg/kg, sc administered as single dose 2 hrs after infection measured between 4 to 19 hrs; format: functional; conditions: route subcutaneous
Outline: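 Female outbred NMRI mice (25 to 30 g) were infected i.p. with 0.5 ml of 10^7.7 CFU/ml S. aureus E19977 in 5% (wt/vol) mucin. The first dose was given 2 h after inoculation, either once or as three doses every 8 h, with four mice per group. Mice were euthanized 19 h after treatment onset and washed peritoneally with 2.0 ml saline. Total CFU were counted by duplicate spotting of 10-fold dilutions on 5% blood agar.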

Staphylococcus aureus [10] = assay: Antibacterial activity against Staphylococcus aureus E19977 infected in NMRI mouse assessed as log reduction in extracellular bacterial cfu in peritoneum at 60 mg/kg, sc administered as single dose 1 hr after infection measured after 4 hrs; format: functional, organism-based; parameters: dose 60 mg/kg; outline: as §4
Staphylococcus aureus [11] = assay: Antibacterial activity against Staphylococcus aureus E19977 infected in NMRI mouse assessed as log reduction in intracellular bacterial cfu in peritoneum at 200 mg/kg, sc administered 2 hrs after infection evry 8 hrs as three-dose regimen measured after 19 hrs; format: functional, organism-based; parameters: dose 200 mg/kg; outline: as §3
Staphylococcus aureus [12] = assay: Antibacterial activity against Staphylococcus aureus E19977 infected in NMRI mouse assessed as log reduction in bacterial cfu in peritoneum at 60 mg/kg, sc administered as single dose 2 hrs after infection measured within 4 hrs; format: functional; conditions: route subcutaneous
Outline: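 Female NMRI mice were infected i.p. with S. aureus E19977 (10^7.7 CFU/ml, 0.5 ml, 5% mucin). They were treated 2 h post-inoculation with a single 60 mg/kg dose and sampled after 4 h of treatment. Peritoneal-wash CFU were plated on blood agar. Δlog10 CFU/ml was calculated against vehicle-treated controls with the same infection duration.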

Staphylococcus aureus [13] = assay: Antibacterial activity against Staphylococcus aureus E19977 infected in NMRI mouse assessed as log reduction in bacterial cfu in peritoneum at 60 mg/kg, sc administered as single dose 3 hrs after infection measured after 4 hrs; format: functional, organism-based; parameters: dose 60 mg/kg; outline: as §4
Staphylococcus aureus [14] = assay: Antibacterial activity against Staphylococcus aureus E19977 by Etest; format: functional
Staphylococcus aureus [15] = assay: Antibacterial activity against Staphylococcus aureus E19977 infected in NMRI mouse assessed as log reduction in bacterial cfu in peritoneum at 60 mg/kg, sc administered as single dose 2 hrs after infection measured after 4 hrs; format: functional, organism-based; parameters: dose 60 mg/kg; outline: as §4
Staphylococcus aureus [16] = assay: Bactericidal activity against Staphylococcus aureus E19977 assessed as log reduction in cfu at 0.5 mg/liter after 24 hrs by time-kill study; format: functional, organism-based; outline: as §2
Staphylococcus aureus [17] = assay: Bactericidal activity against Staphylococcus aureus E19977 assessed as log reduction in cfu at 20 mg/liter upto 24 hrs by time-kill study; format: functional
Outline: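 In vitro kinetic model: exponential-phase bacteria at a final 10^6.3 CFU/ml were exposed to a starting concentration set to the human free peak level. Elimination followed the simulated human half-life. Samples were taken at 0, 2, 4, 6, 8, 12 and 24 h and counted on 5% blood agar (detection limit 25 CFU/ml). Growth controls were included; n = 2.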

Staphylococcus aureus [18] = assay: Antibacterial activity against Staphylococcus aureus E19977 infected in NMRI mouse assessed as log reduction in bacterial cfu in peritoneum at 60 mg/kg, sc administered as single dose 1 hr after infection measured after 4 hrs; format: functional, organism-based; parameters: dose 60 mg/kg; outline: as §4
Staphylococcus aureus [19] = assay: Antibacterial activity against Staphylococcus aureus E19977 infected in NMRI mouse assessed as log reduction in intracellular bacterial cfu in peritoneum at 60 mg/kg, sc administered as single dose 1 hr after infection measured after 4 hrs; format: functional, organism-based; parameters: dose 60 mg/kg; outline: as §4
Staphylococcus aureus [20] = assay: Bactericidal activity against Staphylococcus aureus E19977 assessed as log reduction in cfu at 9 mg/liter after 24 hrs by time-kill study; format: functional, organism-based; outline: as §2
Staphylococcus aureus [21] = assay: Bactericidal activity against Staphylococcus aureus E19977 assessed as log reduction in cfu at 2 mg/liter after 24 hrs by time-kill study; format: functional, organism-based; outline: as §2

For Cc1onc(-c2c(Cl)cccc2Cl)c1C(=O)N[C@@H]1C(=O)N2[C@@H]1SC(C)(C)[C@@H]2C(=O)O [DICLOXACILLIN], the Activity (Staphylococcus aureus [1]) was “Active”, the Activity (Staphylococcus aureus [2]) was “inactive” and the Activity (Staphylococcus aureus [3]) was “inactive”. For the same compound, the Activity (Staphylococcus aureus [4]) was “inactive”, the Cmax [5] was 30000 ng/mL and the Activity (Staphylococcus aureus [6]) was “Active”. For the same compound, the Activity (Staphylococcus aureus [7]) was “inactive”, the Activity (Staphylococcus aureus [8]) was “Dose-dependent effect” and the FC (Staphylococcus aureus [9]) was less than 1. The Activity (Staphylococcus aureus [10]) was “Active”, the Activity (Staphylococcus aureus [11]) was “inactive” and the FC (Staphylococcus aureus [12]) was less than 1. For the same compound, the Activity (Staphylococcus aureus [13]) was “inactive”, the MIC (Staphylococcus aureus [14]) was 0.5 µg/mL (≈ 1.06 µM) and the Activity (Staphylococcus aureus [15]) was “inactive”. The Activity (Staphylococcus aureus [16]) was “inactive”, the FC (Staphylococcus aureus [17]) was greater than 2 and the Activity (Staphylococcus aureus [18]) was “Active”. The Activity (Staphylococcus aureus [19]) was “Active”, the Activity (Staphylococcus aureus [20]) was “inactive” and the Activity (Staphylococcus aureus [21]) was “inactive”.
